AHR act – human AHR activation | P35869 | AHR-responsive luciferase reporter cells, luminescence | activation, % at 5 µM | 320,000 compounds, 2.5% hits | AID 2796; in the data active = activation above about 47%
PERK inh – human PERK inhibition, primary cell-based screen; CHO PERK-DD fusion, SEAP luminescence translation reporter; inhibition, % at 5.6 µM; 220,000 compounds, 0.17% hits; AID 1416;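 active = inhibition above the mean inhibition of all tested compounds plus 3 SD, set separately per screening campaign, cut at about 2.9% in these data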;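 note: PERK kinase domain activated by AP20187 dimerizer at 100 nM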
Target sequence (Q9NZJ5 whole entry, looked up, the tested form may be a part): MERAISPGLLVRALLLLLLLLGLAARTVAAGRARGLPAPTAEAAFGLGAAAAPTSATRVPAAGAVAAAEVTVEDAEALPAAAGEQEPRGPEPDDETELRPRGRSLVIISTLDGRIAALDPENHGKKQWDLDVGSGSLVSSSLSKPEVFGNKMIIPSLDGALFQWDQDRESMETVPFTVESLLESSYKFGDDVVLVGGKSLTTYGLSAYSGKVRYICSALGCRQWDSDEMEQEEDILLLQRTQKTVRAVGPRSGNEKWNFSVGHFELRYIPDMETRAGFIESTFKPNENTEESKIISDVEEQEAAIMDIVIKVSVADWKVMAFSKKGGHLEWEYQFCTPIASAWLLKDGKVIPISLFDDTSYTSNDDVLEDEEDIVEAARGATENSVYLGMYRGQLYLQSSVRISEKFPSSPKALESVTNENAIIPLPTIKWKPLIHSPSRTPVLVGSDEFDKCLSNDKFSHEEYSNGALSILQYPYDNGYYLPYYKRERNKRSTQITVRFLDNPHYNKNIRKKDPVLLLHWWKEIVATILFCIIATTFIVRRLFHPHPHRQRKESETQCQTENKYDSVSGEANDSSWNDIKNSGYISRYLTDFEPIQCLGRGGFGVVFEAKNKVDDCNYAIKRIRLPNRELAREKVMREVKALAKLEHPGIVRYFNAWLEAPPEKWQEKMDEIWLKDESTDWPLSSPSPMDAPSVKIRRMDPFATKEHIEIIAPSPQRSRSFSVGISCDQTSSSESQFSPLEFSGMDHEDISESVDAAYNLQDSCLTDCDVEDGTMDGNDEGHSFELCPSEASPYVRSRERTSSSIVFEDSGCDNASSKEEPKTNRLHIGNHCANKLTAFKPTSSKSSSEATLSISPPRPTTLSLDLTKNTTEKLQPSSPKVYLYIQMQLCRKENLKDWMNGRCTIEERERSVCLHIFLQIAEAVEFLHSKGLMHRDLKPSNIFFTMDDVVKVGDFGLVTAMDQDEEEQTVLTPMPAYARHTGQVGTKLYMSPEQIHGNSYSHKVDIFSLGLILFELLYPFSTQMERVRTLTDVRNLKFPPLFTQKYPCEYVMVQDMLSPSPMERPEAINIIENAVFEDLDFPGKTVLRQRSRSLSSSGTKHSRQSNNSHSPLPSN
HSF1 inh – HSF1 inhibition | NIH3T3-HGL HSE-luciferase, MG132-induced, luminescence 8 h; active compounds read low | activity change, negative = inhibition, % at 7.5 µM (by protocol) | 300,000 compounds, 0.77% hits;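 active = more than half of replicate wells show activity change below -50%, luminescence cut by over half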;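 note: luciferase reports HSF-1 transcriptional activity via heat shock element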
STAT3 activator – STAT3 signaling activation. U3A cells, IL-6 STAT3-luciferase reporter, luminescence; 100% = signal with IL-6 EC80 alone. activation (% of control), % at 5.6 µM. 190,000 compounds, 0.91% hits. AID 871;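 active = activation above the screen-wide mean of compound activation plus 3 SD, cut at about 130% in these data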
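Material: human STAT1-deficient U3A cells with stable STAT3-luciferase reporter / Probe or stimulus: IL-6 stimulus at 33 ng/mL final / Schedule: 1 h compound pre-exposure, 6 h IL-6 stimulation, 37 °C / Technique: luminescence / Read-out basis: percent of IL-6-only median luminescence / Control set: IL-6-only high control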
Hsp70 act – switches on Hsp70 transcription; HeLa Hsp70 promoter luciferase reporter, luminescence; scaled: vehicle 0, proteasome-inhibitor control 100%; activation, % at 10 µM; 200,000 compounds, 0.04% hits; AID 1203;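 active = activation above the mean across all tested compounds plus 3 SD, cutoff set per campaign, cut at about 5.5% in these data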
PolyA inhibitor – blocks polyadenylation in yeast reporter cells | S. cerevisiae SKY197-pL101 polyadenylation reporter, beta-gal luminescence; efflux-impaired pdr1/pdr3 knockout yeast; score 100 = 6 SD above DMSO | activity score, % at 12 µM | AID 1875 | 300,000 compounds, 0.02% hits;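 active = lowest replicate activity score at least 50, where 100 means six control SD above control mean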;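 note: yeast exposed to compound for 9 h at 30 °C; higher score means more reporter readthrough which indicates perturbed polyadenylation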
AHR act cf – confirmation of human aryl hydrocarbon receptor activators; activation, % at 9 µM; human cells, AHR-responsive luciferase reporter, luminescence; shares compounds with AHR act; AID 2845; 2,300 compounds, 87% hits; in the data active = activation above about 49%;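 note: HepG2 hepatoma cells carrying a DRE-driven firefly luciferase reporter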
PXR counter – PXR activation, counter-screen for AHR activators. shares compounds with AHR act. cell-based PXR reporter, luciferase luminescence. activation, % at 11.6 µM. 2,300 compounds, 88% hits; in the data active = activation above about 11%;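 note: human hepatoma DPX-2 cells expressing full-length human PXR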
Large screens that a line does not name were inactive (follow-up assays come after a bar, where shown). The list is not random: actives were taken first. Their share in the collection is about 3.6%.

Clc1ccc2[nH]c3c(N4CCC5(CC4)OCCO5)ncnc3c2c1	AHR act 99 | AHR act cf 56 | PXR counter 33
Clc1ccc(-n2nnc(-c3nccs3)n2)cc1Cl	AHR act 116 (no result: STAT3 activator) | AHR act cf 84 | PXR counter 33
CC(=O)[C@H]1[C@@H]2C(=O)N(c3cccc(Cl)c3)C(=O)[C@@H]2[C@H]2c3ccccc3C=CN21	none (no result: HSF1 inh, PolyA inhibitor)
O=C(CN1C2=NCCN2c2ccccc21)c1ccc(Br)s1	AHR act 94 | AHR act cf 81 | PXR counter 14
Cc1cnc(NC(=O)c2c(Cl)cnn2C)s1	AHR act 88.2 (no result: PERK inh, STAT3 activator, Hsp70 act) | AHR act cf 93.0
COc1ccc(-c2coc3cc(OC)cc(OC)c3c2=O)cc1	AHR act 93 (no result: STAT3 activator) | AHR act cf 132 | PXR counter 26
Cc1cc(NC(=O)c2ccc3c(c2)OCO3)ccc1NC(=O)c1ccco1	none
CCCCn1c(N)c(N(CCC(C)C)C(=O)CSc2nncn2-c2ccccc2)c(=O)[nH]c1=O	none (no result: PERK inh, HSF1 inh, STAT3 activator, Hsp70 act, PolyA inhibitor)
N#Cc1ccccc1NC(=O)c1ccccc1OCC(=O)Nc1ccc2c(c1)oc1ccccc12	none
O=C(CC1NC(=O)NC1=O)Nc1ccc(Cl)cc1 (stereo unspecified)	none
O=C(Nc1ccc2c(c1)OCO2)Nc1ccc2c(c1)OCO2	AHR act 106.0 | AHR act cf inactive | PXR counter 28.2
CN(C)S(=O)(=O)c1ccc(/C(O)=C2/C(=O)C(=O)N(Cc3cccnc3)C2c2cccs2)cc1 (stereo unspecified)	none
COc1ccccc1-c1sc2cc3c(cc2c1C#CC1(O)CCCCC1)OCO3	AHR act 103.3 (no result: PERK inh, HSF1 inh, STAT3 activator, Hsp70 act, PolyA inhibitor) | AHR act cf 100.9 | PXR counter 313.9
S=C(NCc1ccco1)Nc1ccc(Cl)c(Cl)c1	none
O=C1C(c2cc(=O)c3ccccc3[nH]2)=C(O)c2ccccc21	AHR act 167 | AHR act cf 191 | PXR counter 25
CSc1ccc(C(=O)C2CCCN(C(=O)c3ccc4c(c3)no[n+]4[O-])C2)cc1 (stereo unspecified)	none (no result: STAT3 activator, Hsp70 act)
Cc1ccc(-c2[nH]c(-c3ccc(Cl)cc3)nc2SCC(=O)NCC2CCCO2)cc1 (stereo unspecified)	AHR act 108 | AHR act cf 84 | PXR counter 86
COc1ccc(CNC(=O)c2c(C)oc3c2C(=O)c2ccccc2C3=O)cc1	none
Cc1ccc(S(=O)(=O)Nc2cc(C)cn(Cc3ccc(F)cc3)c2=O)cc1	none (no result: PERK inh, STAT3 activator, Hsp70 act)
Cc1cccc(Nc2nc(C)cc(C)c2C#N)c1	none (no result: PERK inh, STAT3 activator, Hsp70 act)
CC(=NCCCn1ccnc1)c1c(C)[nH]n(-c2ccc([N+](=O)[O-])cc2)c1=O	none
Cc1cc2cc(C)c(NCCNC(=O)c3cccs3)nc2cc1C	AHR act 97 | AHR act cf 64 | PXR counter 22
O=C(CSc1nnc(NC(=O)c2ccccc2)s1)NCc1ccco1	none (no result: PERK inh, STAT3 activator, Hsp70 act)
Cc1c(Cl)cccc1NC(=O)c1cc(-c2ccccc2O)n[nH]1	none
CC(OC(=O)c1ccco1)C(=O)Nc1ccc(C(F)(F)F)cc1 (stereo unspecified)	none (no result: PERK inh, HSF1 inh, STAT3 activator, Hsp70 act, PolyA inhibitor)
CC(C)(C)OC(=O)NC1CC2CCCC(C1)N2Cc1ccccc1 (stereo unspecified)	none (no result: AHR act, PERK inh, STAT3 activator, Hsp70 act)
COc1ccc(F)cc1C(=O)C1CCCN(C(=O)c2ocnc2C)C1 (stereo unspecified)	none
COc1ccc(N(CCCN2C(=O)c3cccc4cccc(c34)C2=O)C(=O)c2cccs2)cc1	AHR act 100 | AHR act cf 140 | PXR counter 93
N#Cc1ccc(OCc2noc(-c3ccsc3)n2)cc1	none (no result: STAT3 activator, Hsp70 act)
Cc1ccc(Nc2ccc(-n3ccnc3)nn2)cc1C	AHR act 91 | AHR act cf 48 | PXR counter inactive
CC1=NOC(=O)/C1=C/c1ccc(-c2ccc(Cl)cc2)o1	none (no result: HSF1 inh, PolyA inhibitor)
CCn1c2ccccc2c2cc(NC(=O)N3CCOCC3)ccc21	AHR act 118 | AHR act cf 99 | PXR counter 109
O=C(Nc1ccc(F)cc1)c1ccc2nsnc2c1	AHR act 96 (no result: STAT3 activator, Hsp70 act) | AHR act cf 124 | PXR counter 26
Clc1cc(Cl)c2nc(N3CCCC3)sc2c1	AHR act 88 | AHR act cf 95 | PXR counter 28
CCc1ccc2oc(-c3cc(N=Cc4cccc(OC)c4O)ccc3O)nc2c1	AHR act 124.6 | AHR act cf 113.2 | PXR counter inactive
Cc1cc(Cl)ccc1NC(=O)CN1C(=O)C(=O)N(C2CCCC2)C1=O	none (no result: PERK inh, HSF1 inh, STAT3 activator, Hsp70 act, PolyA inhibitor)
CC(Sc1nnc(-c2ccncc2)n1C)C(=O)Nc1ccc(N2CCOCC2)cc1 (stereo unspecified)	none (no result: PERK inh, HSF1 inh, STAT3 activator, Hsp70 act, PolyA inhibitor)
Cc1ccc(N=Nc2c(C)[nH]n(-c3ccccc3)c2=O)c(C)c1	none
Cc1ccc(C(=O)N/C(=C\c2ccc(-c3ccccc3[N+](=O)[O-])o2)C(=O)NCCCN(C)C)cc1	none (no result: PERK inh, STAT3 activator, Hsp70 act)
COCCCNC(=S)NNC(=O)c1cccnc1	AHR act 108 | AHR act cf inactive | PXR counter inactive
Cn1ncc(Cl)c1C(=O)Nc1ccc2c(c1)OCO2	AHR act 123.2 (no result: PERK inh, STAT3 activator, Hsp70 act) | AHR act cf 117.0 | PXR counter 13.2
CCOc1cccc(CN2CCN(CCCc3ccccc3)C(CCO)C2)c1O (stereo unspecified)	none (no result: PERK inh, STAT3 activator, Hsp70 act)
CCc1ccc2oc(-c3ccc(OC)cc3)cc(=Nc3cccc(C(=O)O)c3)c2c1	none
COCCNC(=O)/C(C#N)=C/c1c(N2CCN(C)CC2)nc2ccccn2c1=O	none (no result: PERK inh, STAT3 activator, Hsp70 act)
NS(=O)(=O)c1cc([N+](=O)[O-])ccc1NCc1cccnc1	none (no result: PERK inh, STAT3 activator, Hsp70 act)
CCN(C(=O)c1cccc(NC(=O)c2ccccc2)c1)C1CCCCC1	none (no result: PERK inh, STAT3 activator, Hsp70 act)
CCn1ncc(Br)c1C(=O)Nc1ccccc1C(F)(F)F	AHR act 88 (no result: PERK inh, STAT3 activator, Hsp70 act) | AHR act cf 92 | PXR counter 23
CC(=O)n1cc(/C=N/NC(=O)c2sc(C)nc2C)c2ccccc21	AHR act 94 | AHR act cf 64
COc1ccccc1C(=O)Nc1ccc2c3c(cccc13)CC2	AHR act 83 | AHR act cf inactive | PXR counter 85
O=C(N/N=C\c1ccccc1)c1sccc1-n1cccc1	AHR act 82 | AHR act cf 127 | PXR counter 25
CC1(C)CC(=O)C2=C(C1)N1C(=C(C#N)C2c2ccc(Cl)cc2)N=C(N)c2ccccc21 (stereo unspecified)	AHR act 97 | AHR act cf inactive | PXR counter 159
Cc1nc(N)nc(Nc2ccc(Cl)cc2)c1Br	AHR act 92 | AHR act cf 99
c1ccc(-c2nc3cc4ccccc4cc3[nH]2)nc1	AHR act 114 | AHR act cf inactive | PXR counter 23
O=C1C=C(c2cc(F)ccc2F)C[C@@H](c2ccc(F)cc2)C1	none (no result: PERK inh, HSF1 inh, STAT3 activator, Hsp70 act, PolyA inhibitor)
O=C(Nc1ccc(Cl)c(Cl)c1)c1ccccc1	AHR act 102.1 (no result: PERK inh, HSF1 inh, STAT3 activator, Hsp70 act, PolyA inhibitor) | AHR act cf 121.5 | PXR counter 11.9

Bioassay records: PubChem, several laboratories
